Tests used:
[1] = target: P2Y purinoceptor 12 (Homo sapiens, UniProt Q9H244); assay: Displacement of [33P]2-MeS-ADP from human recombinant P2Y12 receptor expressed in CHO cell membranes by scintillation counting method
[2] = system: Platelet; assay: Inhibition of ADP-stimulated platelet aggregation in human platelet rich plasma by 96-well format based turbidimetric method; format: functional
Method in brief: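 Citrated (ACD-A) donor blood was spun at 150g for 15 min at room temperature to give PRP. PRP was adjusted with PPP to 3 × 10^8 platelets/mL. Compound, diluted in NaCl, was preincubated with hPRP for 5 min before ADP was added.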

[3] = system: Platelet; assay: Inhibition of ADP-stimulated platelet aggregation in human platelet rich plasma by light transmission aggregometry based Born method; format: functional, cell-based

Chain of P2Y purinoceptor 12 (Q9H244 whole entry): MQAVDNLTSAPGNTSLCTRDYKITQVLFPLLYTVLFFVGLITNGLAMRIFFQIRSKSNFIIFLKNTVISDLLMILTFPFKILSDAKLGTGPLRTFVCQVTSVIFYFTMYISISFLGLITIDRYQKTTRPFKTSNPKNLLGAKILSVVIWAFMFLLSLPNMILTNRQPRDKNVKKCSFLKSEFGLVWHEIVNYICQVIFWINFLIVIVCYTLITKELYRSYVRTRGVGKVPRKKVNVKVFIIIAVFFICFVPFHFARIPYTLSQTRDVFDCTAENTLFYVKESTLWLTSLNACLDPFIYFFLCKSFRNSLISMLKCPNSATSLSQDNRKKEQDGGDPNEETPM

Structure (SMILES) | Ki [1] [nM] | IC50 [2] [nM] | IC50 [3] [nM]
CCCCOC(=O)N1CCN(C(=O)[C@H](CCCO)NC(=O)c2cc(OCC(=O)N3CCC[C@H]3C(=O)NC3CCC3)n(-c3ccccc3)n2)CC1 | 6.5 | 92 | 70
CCCCOC(=O)N1CCN(C(=O)[C@H](CCC(=O)O)NC(=O)c2cc(OCC(=O)N3CCC[C@H]3C(=O)NC3CCC3)n(-c3ccccc3)n2)CC1 | 0.8 | 19 | 13
CCOC(=O)N1CCN(C(=O)[C@H](CCC(=O)O)NC(=O)c2cc(OCC(=O)N3CC[C@H]3C(=O)NC3CCC3)n(-c3ccccc3)n2)CC1 | 42 | 76 | –
CCOC(=O)N1CCN(C(=O)[C@H](CCC(=O)O)NC(=O)c2cc(OCC(=O)N3CC[C@@H](O)C3)n(-c3ccccc3)n2)CC1 | 459 | 1370 | –
CCOC(=O)N1CCN(C(=O)[C@H](CCC(=O)O)NC(=O)c2cc(OCC(=O)N3CCC[C@H]3C(=O)N3CCCC3)n(-c3ccccc3)n2)CC1 | 219 | 600 | –
CCOC(=O)N1CCN(C(=O)[C@H](CCC(=O)O)NC(=O)c2cc(OCC(=O)N3CCC[C@H]3C(=O)N(C)C3CCC3)n(-c3ccccc3)n2)CC1 | 27 | 220 | –
CCOC(=O)N1CCC(NC(=O)[C@H](CCC(=O)O)NC(=O)c2cc(OCC(=O)N3CCC[C@H]3C(=O)NC3CCC3)n(-c3ccccc3)n2)CC1 | > 5000 | > 5000 | –
CCOC(=O)N1CCN(C(=O)[C@H](CCN)NC(=O)c2cc(OCC(=O)N3CCC[C@H]3C(=O)NC3CCC3)n(-c3ccccc3)n2)CC1 | 180 | 3770 | –
O=C(O)CC[C@H](NC(=O)c1cc(OCC(=O)N2CCC[C@H]2C(=O)NC2CCC2)n(-c2ccccc2)n1)C(=O)N1CCN(C(=O)OCc2ccccc2)CC1 | 5.7 | 124 | –
CCOC(=O)N1CCN(C(=O)[C@H](CCC(=O)O)NC(=O)c2cc(OCC(=O)N3CCC[C@H]3C(=O)NC3CCCC3)n(-c3ccccc3)n2)CC1 | 20 | 13 | 38
CCNC(=O)[C@@H]1CCCN1C(=O)COc1cc(C(=O)N[C@@H](CCC(=O)O)C(=O)N2CCN(C(=O)OCC)CC2)nn1-c1ccccc1 | 303 | 475 | –
CCCSc1nc(N[C@@H]2C[C@H]2c2ccc(F)c(F)c2)c2nnn([C@@H]3C[C@H](OCCO)[C@@H](O)[C@H]3O)c2n1 [TICAGRELOR] | 14 | 1830 | –
CCOC(=O)N1CCN(C(=O)[C@H](CCC(=O)O)NC(=O)c2cc(OCC(N)=O)n(-c3ccccc3)n2)CC1 | 2720 | 9050 | –
CCOC(=O)N1CCN(C(=O)[C@H](CCC(=O)O)NC(=O)c2cc(OCC(=O)N3CCC[C@H]3C(N)=O)n(-c3ccccc3)n2)CC1 | 283 | 3100 | –
CCC[C@H](NC(=O)c1cc(OCC(=O)N2CCC[C@H]2C(=O)NC2CCC2)n(-c2ccccc2)n1)C(=O)N1CCN(C(=O)OCC)CC1 | 172 | 3610 | –
CCOC(=O)N1CCN(C(=O)[C@@H](NC(=O)c2cc(OCC(=O)N3CCC[C@H]3C(=O)NC3CCC3)n(-c3ccccc3)n2)C(C)C)CC1 | 183 | 1900 | –
CCOC(=O)N1CCN(C(=O)[C@H](CNS(C)(=O)=O)NC(=O)c2cc(OCC(=O)N3CCC[C@H]3C(=O)NC3CCC3)n(-c3ccccc3)n2)CC1 | 48 | 1200 | –
CCOC(=O)N1CCN(C(=O)[C@H](CCC(=O)O)NC(=O)c2cc(OCC(=O)N3CCC[C@@H]3C(=O)NC3CC3)n(-c3ccccc3)n2)CC1 | 958 | – | –
CCOC(=O)N1CCN(C(=O)[C@H](CCC(=O)O)NC(=O)c2cc(OCC(=O)N3CCC[C@H]3C(=O)NC3CCC3)n(-c3ccccc3)n2)[C@H](C)C1 | 7.7 | 72 | –
CCOC(=O)N1CCN(C(=O)[C@H](CCC(=O)O)NC(=O)c2cc(OC(C)(C)C(=O)OCC)c3ccc(C)cc3n2)CC1 | 86 | 2600 | –
CCOC(=O)N1CCN(C(=O)[C@H](CCC(=O)O)NC(=O)c2cc(OCC(=O)N3CC(C(=O)NC4CCC4)C3)n(-c3ccccc3)n2)CC1 | 613 | 2940 | –
CCOC(=O)N1CCN(C(=O)[C@H](CCC(=O)O)NC(=O)c2cc(OCC(=O)N3CCC[C@H]3c3nc(C)c[nH]3)n(-c3ccccc3)n2)CC1 | 56 | 380 | –
COc1cccc(N2CCN(C(=O)[C@H](CCC(=O)O)NC(=O)c3cc(OCC(=O)N4CCC[C@H]4C(=O)NC4CCC4)n(-c4ccccc4)n3)CC2)c1 | 30 | 790 | –
CCOC(=O)N1CCN(C(=O)[C@H](CCC(=O)O)NC(=O)c2cc(OCC(=O)N3CCC[C@H]3C(=O)NC3CCC3)n(-c3ccccc3)n2)C[C@@H]1C | 80 | 1510 | –
CCOC(=O)N1CCN(C(=O)[C@H](CCNC(C)=O)NC(=O)c2cc(OCC(=O)N3CCC[C@H]3C(=O)NC3CCC3)n(-c3ccccc3)n2)CC1 | 42 | 675 | –
CCOC(=O)N1CCN(C(=O)[C@H](CCC(=O)O)NC(=O)c2cc(OCC(=O)N3CCC[C@H]3C(=O)NC)n(-c3ccccc3)n2)CC1 | 536 | 1460 | –

Structure (SMILES) | Ki [1] [nM] | IC50 [2] [nM] | IC50 [3] [nM]
CCCNC(=O)[C@@H]1CCCN1C(=O)COc1cc(C(=O)N[C@@H](CCC(=O)O)C(=O)N2CCN(C(=O)OCC)CC2)nn1-c1ccccc1 | 66 | 58 | 91
CCCCOC(=O)NC1CCN(C(=O)[C@H](CCC(=O)O)NC(=O)c2cc(OCC(=O)N3CCC[C@H]3C(=O)NC3CCC3)n(-c3ccccc3)n2)CC1 | 22 | 55 | 120
O=C(O)CC[C@H](NC(=O)c1cc(OCC(=O)N2CCC[C@H]2C(=O)NC2CCC2)n(-c2ccccc2)n1)C(=O)N1CCC(C(=O)c2ccccc2)CC1 | 40 | 1330 | –
CCOC(=O)N1CCN(C(=O)[C@H](CCO)NC(=O)c2cc(OCC(=O)N3CCC[C@H]3C(=O)NC3CCC3)n(-c3ccccc3)n2)CC1 | 23 | 210 | 120
CCCCOC(=O)N1CCN(C(=O)[C@H](CCc2nnn[nH]2)NC(=O)c2cc(OCC(=O)N3CCC[C@H]3C(=O)NC3CCC3)n(-c3ccccc3)n2)CC1 | – | 50 | 79
CCOC(=O)N1CCN(C(=O)[C@H](CC(C)C)NC(=O)c2cc(OCC(=O)N3CCC[C@H]3C(=O)NC3CCC3)n(-c3ccccc3)n2)CC1 | 207 | > 5000 | –
CCOC(=O)N1CCN(C(=O)[C@H](CCC(=O)O)NC(=O)c2cc(OCC(=O)N3CCC(C(=O)NC4CCC4)C3)n(-c3ccccc3)n2)CC1 (some centres not stated) | 238 | 3130 | –
CCCCOC(=O)NC1CCN(C(=O)[C@H](CCC(=O)O)NC(=O)c2cc(OCC(=O)N3CCC[C@H]3C(=O)NC3CCC3)n(-c3ccccc3)n2)C1 (some centres not stated) | 82 | 1880 | –
CCOC(=O)N1CCN(C(=O)[C@H](CCC(=O)O)NC(=O)c2cc(OCC(=O)N3CCCC3=O)n(-c3ccccc3)n2)CC1 | 173 | 900 | –
CCOC(=O)N1CCN(C(=O)[C@H](CCC(=O)O)NC(=O)c2cc(OCC(=O)N3CCC[C@H]3C(=O)NC3CCC3)n(-c3ccccc3)n2)[C@@H](C)C1 | 54 | 430 | –
CCOC(=O)N1CCN(C(=O)[C@H](CCNS(C)(=O)=O)NC(=O)c2cc(OCC(=O)N3CCC[C@H]3C(=O)NC3CCC3)n(-c3ccccc3)n2)CC1 | 23 | – | –
CCOC(=O)N1CCN(C(=O)[C@H](CCC(=O)O)NC(=O)c2cc(=O)n(-c3ccccc3)[nH]2)CC1 | > 5000 | > 10000 | –
CCOC(=O)N1CCN(C(=O)[C@H](CCC(=O)O)NC(=O)c2cc(OCC(=O)C(C)(C)C)n(-c3ccccc3)n2)CC1 | 242 | 3730 | 2460
CCOC(=O)N1CCN(C(=O)[C@H](CCC(=O)O)NC(=O)c2cc(OCC(=O)N3CCC[C@H]3c3ccccc3)n(-c3ccccc3)n2)CC1 | 33 | – | –
CCCCOC(=O)N1CCC(NC(=O)[C@H](CCC(=O)O)NC(=O)c2cc(OCC(=O)N3CCC[C@H]3C(=O)NC3CCC3)n(-c3ccccc3)n2)C1 (some centres not stated) | 193 | > 5000 | –
CCOC(=O)N1CCN(C(=O)[C@H](CCC(=O)O)NC(=O)c2cc(OCC(=O)C3CCC3)n(-c3ccccc3)n2)CC1 | 574 | 7410 | –
O=C(O)CC[C@H](NC(=O)c1cc(OCC(=O)N2CCC[C@H]2C(=O)NC2CCC2)n(-c2ccccc2)n1)C(=O)N1CCN(C(=O)OC2CCC2)CC1 | 5 | 14 | –
CCOC(=O)N1CCN(C(=O)[C@H](CCC(=O)O)NC(=O)c2cc(OCC(=O)N3CCC[C@H]3C(=O)NC3CCC3)n(-c3ccccc3)n2)C[C@H]1C | 51 | 335 | –
O=C(O)CC[C@H](NC(=O)c1cc(OCC(=O)N2CCC[C@H]2C(=O)NC2CCC2)n(-c2ccccc2)n1)C(=O)N1CCN(C(=O)Oc2ccccc2)CC1 | 71 | 1080 | –
CNc1cc2[nH]c(=O)n(-c3ccc(NC(=O)NS(=O)(=O)c4ccc(Cl)s4)cc3)c(=O)c2cc1F [ELINOGREL] | 23 | 2810 | –
CCOC(=O)N1CCN(C(=O)[C@H](CCC(=O)O)NC(=O)c2cc(OCC(=O)N3CCC[C@H]3C(=O)NC(C)C)n(-c3ccccc3)n2)CC1 | 56 | – | –
CCOC(=O)N1CCN(C(=O)[C@H](CCC(=O)O)NC(=O)c2cc(OCC(=O)N(CC)CC)n(-c3ccccc3)n2)CC1 | > 5000 | > 10000 | –
O=C(O)CC[C@H](NC(=O)c1cc(OCC(=O)N2CCC[C@H]2C(=O)NC2CCC2)n(-c2ccccc2)n1)C(=O)N1CCN(C(=O)c2ccccc2)CC1 | 130 | 1230 | –
CCOC(=O)N1CCN(C(=O)[C@H](C)NC(=O)c2cc(OCC(=O)N3CCC[C@H]3C(=O)NC3CCC3)n(-c3ccccc3)n2)CC1 | 111 | 2210 | –
CCOC(=O)N1CCN(C(=O)[C@H](CCC(=O)O)NC(=O)c2cc(OCC(=O)N3CCC[C@H]3C(=O)NC3CC3)n(-c3ccccc3)n2)CC1 | 105 | 13 | –
CCOC(=O)N1CCN(C(=O)[C@H](CCCCO)NC(=O)c2cc(OCC(=O)N3CCC[C@H]3C(=O)NC3CCC3)n(-c3ccccc3)n2)CC1 | 202 | 2400 | –

— ChEMBL document CHEMBL2169809, “Identification of high-affinity P2Y₁₂ antagonists based on a phenylpyrazole glutamic acid piperazine backbone” (J Med Chem, 2012)
